High-throughput results as filed in PubChem BioAssay.
Sampled rows, rich in hits. Any-hit rate of the full collection: about 2.2%.
rCAG binder: binds r(CAG) RNA repeats | r(CAG) RNA repeat, TO-PRO-1 dye displacement fluorescence | inhibition, % at 3 µM | 370,000 compounds, 1.3% hits | AID 651821;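 active = inhibition above the plate cutoff, the mean of all test compounds on that plate plus 3 SD, cut at about 35% in these data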;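 also: 0% = DMSO alone and 100% = 100 µM mitoxantrone as full dye displacement; higher means more dye released from RNA so lower well fluorescence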
NadD inh: inhibitors of Staphylococcus aureus NadD | 360,000 compounds, 0.78% hits | inhibition, % at 20 µM | AID 602399 | purified NadD enzyme, colorimetric absorbance read-out; in the data active = inhibition above about 26%
ASAP1 inh: blocks human ASAP1-stimulated Arf1 GTP hydrolysis; Q9ULH1; GDP FP detection; inhibition, % at 16.5 µM; 360,000 compounds, 0.19% hits; AID 624377; in the data active = inhibition above about 25%;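 also: 0% = vehicle with enzyme and substrate and 100% = no enzyme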
Target sequence (Q9ULH1 325-724 limits assumed): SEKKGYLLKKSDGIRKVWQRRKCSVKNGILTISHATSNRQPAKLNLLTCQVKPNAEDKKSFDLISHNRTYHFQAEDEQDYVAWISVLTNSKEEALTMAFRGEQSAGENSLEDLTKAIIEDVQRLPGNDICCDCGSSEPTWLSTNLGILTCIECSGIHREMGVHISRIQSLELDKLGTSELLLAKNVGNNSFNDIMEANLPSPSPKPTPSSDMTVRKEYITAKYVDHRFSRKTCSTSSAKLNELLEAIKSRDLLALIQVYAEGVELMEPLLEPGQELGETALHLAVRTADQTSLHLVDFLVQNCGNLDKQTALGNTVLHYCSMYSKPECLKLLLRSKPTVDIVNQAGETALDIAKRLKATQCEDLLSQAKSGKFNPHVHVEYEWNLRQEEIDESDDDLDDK
ARFGAP1 inh: inhibits rat ARF GTPase activating protein 1. Arfgap1-stimulated ARF1 GTP hydrolysis, GDP FP detection. inhibition, % at 16.5 µM. 360,000 compounds, 0.26% hits. AID 651572;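 active = inhibition above a per-plate limit, mean inhibition of low control wells plus 3 SD, cut at about 25% in these data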;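 also: 0% = DMSO wells with enzyme and 100% = wells lacking Arfgap1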
Target sequence (Q62848 1-136 limits assumed): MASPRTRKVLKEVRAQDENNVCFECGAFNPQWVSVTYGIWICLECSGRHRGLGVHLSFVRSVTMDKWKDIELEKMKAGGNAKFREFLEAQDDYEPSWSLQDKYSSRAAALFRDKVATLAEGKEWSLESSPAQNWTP
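Replicates: Single well per compound | Assay system: Truncated rat Arfgap1 GAP domain | Control set: No-Arfgap1 wells (100%) versus DMSO full-reaction wells (0%) | Times: Enzyme reaction 120 min at 25 °C after 20 min preincubation | Reagent: Human ARF1(Δ1-17)-GTP substrate | Measured by: Tracer-displacement fluorescence polarization with EDTA stop, 620/688 nm | Measure: Percent inhibition of Arfgap1-stimulated GTP hydrolysis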
rCAG bind conf: r(CAG) RNA repeat binding, confirmation; shares compounds with rCAG binder; inhibition, % at 3 µM; 4,300 compounds, 70% hits; TO-PRO-1 dye displacement fluorescence; AID 652065;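 active = inhibition above a per-plate cutoff, the mean inhibition of sample wells plus 3 SD, cut at about 35% in these data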;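 also: loss of TO-PRO-1 fluorescence as compound displaces dye from 1x1 AA loop RNA; 0% = DMSO only wells and 100% = 100 µM mitoxantrone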
DNA CAG counter: DNA CAG dye complex inhibition counter-screen; AID 652068; inhibition, % at 3 µM; 4,300 compounds, 94% hits; d(CAG) DNA oligo TO-PRO-1 dye displacement, fluorescence; shares compounds with rCAG binder;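 active = inhibition above its plate's cutoff, the mean test-well inhibition plus 3 SD, cut at about 4.8% in these data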;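 also: 0% = DNA dye mix with DMSO and 100% = 100 µM mitoxantrone; hits displace the dye from DNA and so lower well fluorescence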
An asterisk follows results filed as active; x = no result shown.

SMILES	rCAG binder	NadD inh	ASAP1 inh	ARFGAP1 inh	rCAG bind conf	DNA CAG counter
CSC(=NS(=O)(=O)c1ccccc1)NNC(=O)c1c(-c2c(Cl)cccc2Cl)noc1C	35*	1	-14	2	24	4
CC(C)(C)c1ccc(CC(=O)N2CCC2(C)C(=O)Nc2cnc3ccccc3c2)cc1 (stereo not drawn)	1	1	-1	14	x	x
CCOc1ccc(Br)cc1S(=O)(=O)Nc1ccc(Cl)c(S(=O)(=O)N(C)C)c1	36*	-6	-9	-2	34	9.0*
CCOc1ccc(-c2cccc(NS(=O)(=O)c3cc([N+](=O)[O-])ccc3C)c2)nn1	38*	5	-12	0	43*	13*
CCOc1ccc(N2CC(C(=O)Nc3ccc(S(=O)(=O)Nc4nccs4)cc3)CC2=O)cc1 (stereo not drawn)	49*	6	-2	-13	34	12*
CC(C)(C)c1ccc(S(=O)(=O)NC(=O)C2(C)CCN2C(=O)Cc2cccc3ccccc23)cc1 (stereo not drawn)	71*	3	9	-13	62*	25*
Cc1ccc(C(=O)C2C(c3ccc(-c4ccccc4[N+](=O)[O-])o3)NC(=O)NC2(O)C(F)(F)F)cc1 (stereo not drawn)	-4	-2	2	-5	x	x
Cc1ccc(NC(=S)NNC(=O)CSc2nc3ccccc3c(=O)n2-c2ccc(C)cc2)cc1	45*	20	2	-7	45*	20*
Cc1ccc(C2NC(=O)c3n[nH]c(C(C)C)c32)cc1 (stereo not drawn)	3	x	8	6	x	x
O=C(NC(=S)Nc1cccc2c(O)cccc12)c1ccccc1[N+](=O)[O-]	39*	9	14	1	12	7.3*
Cn1c(SCC(=O)NC2CCCCC2)nc2c(c1=O)SCC2	1	1	-10	9	x	x
CCN(CC)C(=O)CSc1nc2nc(C)cc(C)c2c(=O)[nH]1	-4	-5	-1	8	x	x
c1ccn(CCc2ccncc2)c1	2	1	-8	10	x	x
COc1ccc(-c2nc(NC(=O)c3ccc(OCC(=O)Nc4ccc(F)cc4)c(OC)c3)sc2C)cc1	8	26	12	1	x	x
O=C(Nc1cccc(C(F)(F)F)c1)C(Sc1n[nH]c(=O)[nH]c1=O)c1ccccc1 (stereo not drawn)	39*	3	-6	0	38*	12*
CC(C)(C)c1ccc(C(=O)NC(CC(=O)O)c2ccc(OC3CCCC3)cc2)cc1 (stereo not drawn)	39*	-3	-1	9	43*	8.0*
Cc1cc(C)cc(C(=O)NC(CC(N)=O)c2ccc(N3CCCCCC3)c([N+](=O)[O-])c2)c1 (stereo not drawn)	3	-7	6	10	x	x
Cc1noc(NS(=O)(=O)c2ccc(NC(=O)c3nn(-c4ccccc4)ccc3=O)cc2)c1C	35*	-6	6	-6	21	5.7*
Cc1cc(C)cc(NC(=S)N(Cc2ccc(Cl)cc2)Cc2ccc(C(=O)O)cc2)c1	49*	9	3	9	65*	29*
CCOC(=O)C1=C(O)/C(=C/c2ccc(OCC(=O)O)c(OCC)c2)SC1=Nc1ccc(C)cc1	45*	10	1	-5	68*	25*
Cn1c(CCCOc2ccc(Cl)cc2Cl)nnc1SCC(=O)Nc1cccc(F)c1	-3	-2	-8	-6	x	x
O=C1CC(=O)N(Cc2ccco2)C(=O)N1	35*	11	6	-8	36*	13*
Cc1ccc(S(=O)(=O)N2CCOCC2)cc1NC(=O)CSc1ccc(Cl)cc1	-2	0	-3	0	x	x
CCCc1cc(=O)oc2cc(C)cc(OCC(=O)N[C@@H](CSCc3ccccc3)C(=O)O)c12	62*	5	-5	-4	50*	13*
Cc1cc(NS(=O)(=O)c2ccc(NC(=O)C(C)Oc3ccc(C(C)C)cc3)cc2)no1 (stereo not drawn)	47*	6	-2	12	49*	16*
SMILES	rCAG binder	NadD inh	ASAP1 inh	ARFGAP1 inh	rCAG bind conf	DNA CAG counter
O=C(Nc1cc(S(=O)(=O)N2CCOCC2)ccc1O)c1ccc(S(=O)(=O)N2CCCCC2)cc1	40*	4	-2	-1	37*	10*
O=C(CN1c2ccccc2Sc2ccccc21)N/N=C/c1ccc(Cl)cc1Cl	-1	21	10	10	x	x
CCC(=O)N1CC2(CC(c3cccc(NC(=O)CC(c4ccccc4)c4ccccc4)c3)=NO2)C[C@H]1C(N)=O (stereo partly drawn)	5	-7	7	13	x	x
COc1ccc(OC)c(/C=C2\Oc3cc(OCC(=O)N4CC(O)C[C@H]4C(=O)O)ccc3C2=O)c1 (stereo partly drawn)	42*	-4	16	6	33	5.9*
CCc1nnc(NS(=O)(=O)c2ccc(N/C=C\C(=O)c3cccc4ccccc34)cc2)s1	81*	19	-4	3	82*	54*
COc1ccc(Cc2c(-c3ccco3)nc3c(C)cc(Br)cn23)c(C)c1	8	5	2	8	x	x
COc1ccc(/C=N/Nc2nc(C)cc(=O)[nH]2)cc1OC	-1	-4	9	-3	x	x
Cc1cccc(Nc2nnc(SCC(O)=C(C#N)c3nc4ccccc4[nH]3)s2)c1	42*	24	-5	7	48*	24*
CC(C)(O)C#Cc1ccc(N2C(c3ccsc3)=Cc3ccc(F)cc3C2c2c[nH]c3ccc(C#N)cc23)cc1 (stereo not drawn)	17	15	-1	13	x	x
Nc1cc(=O)[nH]c(SCC(=O)Nc2cc(Cl)cc(Cl)c2)n1	8	-4	7	-5	x	x
COc1ccc(-c2nn(-c3ccccc3)cc2/C=C(\C#N)S(=O)(=O)c2ccccc2)cc1OC	5	-5	9	-2	x	x
CC(C)C[C@H]1CNC(=S)N1C[C@H]1CCCN1C[C@H](Cc1ccc(O)cc1)N1C[C@H](Cc2ccccc2)N(CC2CCCCC2)C1=S	11	9	-1	12	x	x
CC(C)=CCc1c2c(c3occ(-c4ccc(O)cc4)c(=O)c3c1O)C=CC(C)(C)O2	36*	4	16	2	31	13*
O=C(CSc1ccc(Cl)cc1)NC1=NN(c2ccccc2)C(=O)C1	55*	8	-7	-4	27	10*
CCOC(=O)/C(C#N)=N/Nc1ccc(S(=O)(=O)N2CCc3ccccc32)cc1	40*	10	-4	9	42*	15*
COCOc1ccc(-c2ncc(OC)nc2NC(=O)c2ccsc2)cc1	0	-4	-17	-2	x	x
Cc1ccsc1C(=O)OCC(=O)NC1CC1	-2	3	5	-9	x	x
Cn1c(=O)c2[nH]c(NN=Cc3ccc(F)cc3)nc2n(C)c1=O	3	-2	0	-1	x	x
O=C(CSc1nnc(C2CC2)n1C1CC1)N1CCN(c2ccc(O)cc2)CC1	4	4	-3	2	x	x
CCCCN(CCCC)c1ccc(C(=O)c2ccccc2C(=O)O)c(O)c1	72*	12	-20	-17	57*	21*
